Experimental data pooled from the literature.
Protocols differ between the studies behind these lines.
Target: Mitogen-activated protein kinase kinase kinase kinase 5 (MAP4K5, Homo sapiens, UniProt Q9Y4K4)

SMILES | assay | setting | remaining binding
COc1ncc2cc3ccccc3nc2c1C#N | cell-free assay, competition with immobilised ligand | 5 µM | 95%
O=C(Nc1c[nH]nc1C(=O)NC1CCNCC1)c1cc(F)cc(F)c1 | binding, competition with immobilised ligand | 1 µM | 100%
CN(c1nccc(-c2cnn3ncccc23)n1)C1CC1 | binding | 1 µM | 3.2%
O=C(N1CCS(=O)(=O)CC1)N1C[C@H](c2ccc(OC(F)(F)F)cc2)C[C@H](c2nc(C3CC3)no2)C1 | cell-free assay, competition with immobilised ligand | 1 µM | 100%
CCN1CCN(Cc2ccc(C(=O)Nc3ccc(C)c(Oc4ccc5c(c4)CC(=O)N5)c3)cc2C(F)(F)F)CC1 | binding, competition with immobilised ligand | 1 µM | 100%
Nc1ncc2c(n1)-c1c([nH]c3ccc(C#CC4CC4)cc13)CCCC2 | binding, competition with immobilised ligand | 1 µM | 82%
F[C@@H]1CCN(c2nccc(-c3cnn4ncccc34)n2)C1 | binding | 1 µM | 79%
COc1ccc2c(O[C@@H]3C[C@H]4C(=O)N[C@]5(C(=O)O)CC5/C=C\CCCCC[C@H](NC(=O)OC5CCCC5)C(=O)N4C3)cc(-c3csc(NC(=O)C(C)C)n3)nc2c1C (stereo partly drawn) | cell-free assay, competition with immobilised ligand | 1 µM | 100%
CN(CCCC(F)(F)F)c1nccc(-c2cnn3ncccc23)n1 | binding | 1 µM | 100%
O=C(NCCCN1CCOCC1)c1ccc(Nc2nccc(-c3cc4ccccc4s3)n2)cc1 | binding, competition with immobilised ligand | 1 µM | 82%
N[C@@H]1CCN(c2nccc(-c3cnn4ncccc34)n2)C1 | binding | 1 µM | 100%
CNC(=O)[C@@H]1CC[C@@H](n2c(-c3ccc4cnccc4c3)nc3ccc(C(=O)NCc4cccc(C(N)=O)c4)cc32)C1 | binding, competition with immobilised ligand | 1 µM | 100%
Cc1cnc(Nc2ccc(C(=O)N3CCC(N4CCCC4)CC3)cc2)nc1-c1cc2ccccc2s1 | binding, competition with immobilised ligand | 1 µM | 51%
CC(=O)Nc1c(C(C)=O)c(=O)n(C)c2nc(-c3ccc(Cl)cc3Cl)c(-c3ccc(Cl)cc3)cc12 | cell-free assay, competition with immobilised ligand | 1 µM | 100%
C=CC(=O)N1CCC(C(=O)NCC(=O)N2CCN(c3nc(-c4cnc(N)nc4C(F)F)nc(N4CCOCC4)n3)CC2)CC1 | binding, competition with immobilised ligand | 1 µM | 95%
Cc1c(NC(=O)c2cc(C(N)=O)nc3cc(F)ccc23)c(C(F)(F)F)nn1Cc1ccc(C#N)cc1 | cell-free assay, competition with immobilised ligand | 1 µM | 74%
O=C(c1ccc(Nc2nccc(-c3cc4ccccc4s3)n2)cc1)N1CCC(N2CCCC2)CC1 | binding, competition with immobilised ligand | 1 µM | 100%
CN(C)c1ncc(F)c(-c2cnn3ncccc23)n1 | binding | 1 µM | 100%
Nc1c(C(=O)NCc2ccc(C(=O)NCCCC3CCCCC3)cc2)cnn1-c1ccccc1 | cell-free assay, competition with immobilised ligand | 0.1 µM | 100%
C[C@H]1CCN(c2nccc(-c3cnn4ncccc34)n2)C1 | binding | 1 µM | 90%
O=C(NCc1ncc(C(F)(F)F)cc1Cl)c1ccc2c(c1)C1(CCS(=O)(=O)CC1)[C@@H](C1CC1)N2S(=O)(=O)c1ccc(F)cc1 | cell-free assay, competition with immobilised ligand | 1 µM | 100%
